Measurements as given in ChEMBL document CHEMBL6177921, “Enhancing the antimycobacterial efficacy of pyridine-4-carbohydrazide: linkage to additional antimicrobial agents via oxocarboxylic acids” (RSC Med Chem, 2025).
In brackets after ≈: the same amount, converted by molar mass.

What was measured:
Mycobacterium kansasii [1] = assay: Antimycobacterial activity against INH/RIF/rifabutin/OFX/EMB Mycobacterium kansasii CNCTC 6509/96 clinical isolate assessed as bacterial growth inhibition incubated for 7 days by two-fold serial dilution method; format: functional; details: CNCTC 6509/96, 168 h, time 7 day
Summary of the method: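 Šula's liquid semisynthetic medium; M. kansasii clinical isolate 6509/96 used at stock dilution 10−4, final ~1.5 × 10^5 CFU mL−1. Two-fold dilutions ran 1000–1 μM with final DMSO 1.0% (v/v). MIC was read visually as complete growth inhibition after 7, 14 and 21 days.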

Mycobacterium avium [2] = assay: Antimycobacterial activity against INH/RIF/rifabutin/OFX/EMB resistant Mycobacterium avium CNCTC 330/88 assessed as bacterial growth inhibition incubated for 21 days by two-fold serial dilution method; format: functional; details: CNCTC 330/88, 504 h, time 21 day
Summary of the method: (§1)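 M. avium CNCTC 330/88 (stock suspension dilution 10−5) grown in Šula's semisynthetic liquid medium; two-fold serial dilutions 1000 to 1 μM from DMSO stocks (final DMSO 1.0% v/v); final load 1.5 × 10^5 CFU mL−1; MIC read visually as lowest concentration giving complete growth inhibition after 14 and 21 days.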

Mycobacterium avium [3] = assay: Antimycobacterial activity against INH/RIF/rifabutin/OFX/EMB resistant Mycobacterium avium CNCTC 330/88 assessed as bacterial growth inhibition incubated for 14 days by two-fold serial dilution method; format: functional; details: CNCTC 330/88, 336 h, time 14 day; summary of the method: as §1
[4] = test system: Mycobacterium tuberculosis; assay: Antimycobacterial activity against Mycobacterium tuberculosis H37Rv CNCTC 331/88 assessed as bacterial growth inhibition incubated for 21 days by two fold serial dilution method; format: functional; details: H37Rv CNCTC 331/88, 504 h, time 21 day
Mycobacterium kansasii [5] = assay: Antimycobacterial activity against multi-drug resistant Mycobacterium kansasii CNCTC 6509/96 clinical isolate assessed as bacterial growth inhibition incubated for 14 days by two-fold serial dilution method; format: functional; details: CNCTC 6509/96, 336 h, time 14 day
Summary of the method: (§2)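 M. kansasii clinical isolate 6509/96 (stock dilution 10−4) in Šula's semisynthetic liquid medium; two-fold serial dilutions 1000 to 1 μM, DMSO final 1.0% v/v; final load 1.5 × 10^5 CFU mL−1; MIC read visually as complete growth inhibition at 7, 14 and 21 days.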

[6] = test system: Mycobacterium tuberculosis; assay: Antimycobacterial activity against multidrug sensitive Mycobacterium tuberculosis H37Rv CNCTC 331/88 assessed as bacterial growth inhibition incubated for 14 days by two-fold serial dilution method; format: functional; details: H37Rv CNCTC 331/88, 336 h, time 14 day
[7] = Hemolytic activity in human Red blood cells assessed as effect of lipid bilayer membrane incubated for 1 hr by absorbance based spectrophotometric analysis; format: toxicity, cell-based; details: erythrocyte
Summary of the method: (§3)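 Human erythrocyte suspension mixed 1:1 with compound in Hartmann's solution at final 125 μM, final DMSO 1.0% (v/v), 37 °C for 1 h. After centrifugation, released haemoglobin in the supernatant was read at 405 nm. Negative control was hRBCs with 1.0% DMSO; positive control was hRBCs sonicated for 1 min.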

Mycobacterium kansasii [8] = assay: Antimycobacterial activity against multi-drug resistant Mycobacterium kansasii clinical isolate CNCTC 6509/96 assessed as bacterial growth inhibition incubated for 21 days by two-fold serial dilution method; format: functional; details: CNCTC 6509/96, 504 h, time 21 day; summary of the method: as §2
[9] = test system: Staphylococcus epidermidis; assay: Antibacterial activity against Staphylococcus epidermidis ATCC 12228 assessed as bacterial growth inhibition incubated for 24 to 48 hrs by broth microdilution method; format: functional; details: time 24-48 hrs
Summary of the method: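 Broth microdilution in cation-adjusted Mueller-Hinton broth, adapted from EUCAST. Compounds were tested at 0.98–500 μM with final DMSO ≤1.0% (v/v). Inoculum came from 16–24 h cultures, final ~5 × 10^5 CFU mL−1. Plates were incubated statically, dark and humidified, at 35 ± 2 °C. MIC was read by eye at 24 and 48 h as the lowest concentration with no visible growth.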

[10] = Hemolytic activity in human Red blood cells assessed as hemolysis rate incubated for 1 hr by absorbance based spectrophotometric analysis relative to control; format: toxicity, cell-based, Erythrocyte; details: read-out: Activity; summary of the method: as §3

| Compound | MIC (Mycobacterium kansasii [1]) [µM] | MIC (Mycobacterium avium [2]) [µM] | MIC (Mycobacterium avium [3]) [µM] | MIC [4] [µM] | MIC (Mycobacterium kansasii [5]) [µM] | MIC [6] [µM] | Activity [7] | MIC (Mycobacterium kansasii [8]) [µM] | MIC [9] [µM] | hemolysis at 1 h [10] [%] |
| --- | --- | --- | --- | --- | --- | --- | --- | --- | --- | --- |
| C/C(=N\NC(=O)c1ccncc1)C(=O)Nc1ccc(Sc2ccc([N+](=O)[O-])cc2)cc1 | 1 (≈ 0.435 µg/mL) | 500 (≈ 218 µg/mL) | 500 (≈ 218 µg/mL) | 0.25 (≈ 0.109 µg/mL) | 1 (≈ 0.435 µg/mL) | 0.25 (≈ 0.109 µg/mL) | Non-toxic | 2 (≈ 0.871 µg/mL) | – | – |
| C/C(=N\NC(=O)c1ccncc1)C(=O)NNC(N)=S | 16 (≈ 4.49 µg/mL) | 1000 (≈ 280 µg/mL) | 1000 (≈ 280 µg/mL) | 2 (≈ 0.561 µg/mL) | 32 (≈ 8.97 µg/mL) | 1 (≈ 0.28 µg/mL) | – | 32 (≈ 8.97 µg/mL) | 125 (≈ 35 µg/mL) | – |
| COC(=O)c1ccc(NC(=O)/C(C)=N/NC(=O)c2ccncc2)cc1O | 8 (≈ 2.85 µg/mL) | ≥ 1000 | ≥ 1000 | 0.5 (≈ 0.178 µg/mL) | 16 (≈ 5.7 µg/mL) | 0.5 (≈ 0.178 µg/mL) | – | 16 (≈ 5.7 µg/mL) | 125 (≈ 44.5 µg/mL) | – |
| COc1nc2ccc(Br)cc2cc1[C@@H](c1ccccc1)[C@@](O)(CCN(C)C)c1cccc2ccccc12 [BEDAQUILINE] | – | – | – | – | – | – | Toxic | – | – | – |
| CC[C@@H](CO)NCCN[C@@H](CC)CO [ETHAMBUTOL] | – | – | – | – | – | – | – | – | – | 0.01 |
| NNC(=O)c1ccncc1 [ISONIAZID] | 8 (≈ 1.1 µg/mL) | > 250 | > 250 | 1 (≈ 0.137 µg/mL) | 8 (≈ 1.1 µg/mL) | 1 (≈ 0.137 µg/mL) | – | 16 (≈ 2.19 µg/mL) | – | 0.01 |
| NC(=O)c1cnccn1 [PYRAZINAMIDE] | – | – | – | – | – | – | – | – | – | 0.01 |
| CO[C@H]1/C=C/O[C@@]2(C)Oc3c(C)c(O)c4c(O)c(c(/C=N/N5CCN(C)CC5)c(O)c4c3C2=O)NC(=O)/C(C)=C\C=C\[C@H](C)[C@H](O)[C@@H](C)[C@@H](O)[C@@H](C)[C@H](OC(C)=O)[C@@H]1C [RIFAMPIN] | – | – | – | – | – | – | – | – | – | 0.01 |
